Laboratory results taken from ChEMBL document CHEMBL1833943, “Synthesis and structure-activity relationships of varied ether linker analogues of the antitubercular drug (6S)-2-nitro-6-{[4-(trifluoromethoxy)benzyl]oxy}-6,7-dihydro-5h-imidazo[2,1-b][1,3]oxazine (PA-824)” (J Med Chem, 2011).
In brackets after ≈: the same amount, converted by molar mass.

What was measured:
[1] = test system: Mycobacterium tuberculosis; test: Antituberculosis activity against Mycobacterium tuberculosis H37Rv under aerobic conditions by microplate alamar blue assay; assay type: functional
[2] = Metabolic stability in CD1 mouse liver microsomes at 1 uM measured as compound remaining after 1 hr by LC/MS/MS analysis; assay type: ADME, Microsome; settings: read-out: Stability
[3] = Aqueous solubility of the compound in water at pH 7 by HPLC analysis; assay type: physicochemical
Outline: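 Solubility measured in water at pH 7 and 20 °C, quantified by HPLC.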

[4] = Metabolic stability in human liver microsomes at 1 uM measured as compound remaining after 1 hr by LC/MS/MS analysis; assay type: ADME, Microsome; settings: read-out: Stability
[5] = test system: Mycobacterium tuberculosis; test: Antituberculosis activity against Mycobacterium tuberculosis H37Rv under anaerobic conditions by fluorescence based low-oxygen-recovery assay; assay type: functional
[6] = test system: Mycobacterium tuberculosis; test: Antituberculosis activity against Mycobacterium tuberculosis H37Rv infected in BALB/c mouse acute infection model assessed as fold reduction in bacterial CFU in lungs at 100 mg/kg, po administered for 5 days a week for 3 weeks beginning on day 11 postinfection relative to PA-824; assay type: functional
Outline: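 Mice with acute M. tb infection dosed orally at 100 mg/kg daily, 5 days each week, standard 3 week assay. Lung CFUs counted. Value is the fold CFU decrease for the compound divided by the fold CFU decrease for the internal reference standard run in the same experiment.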

[7] = Stability of the compound in antimycobacterial activity assay condition assessed as parent compound level; assay type: ADME
[8] = Cmax in lung of CD1 mouse at 40 mg/kg, po; assay type: ADME, organism-based; set-up: dose 40 mg/kg, route oral
Outline: (§1)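 Mice given a single oral dose of 40 mg/kg; drug levels followed over time in plasma and lung tissue to derive half-life, Cmax and AUC for each matrix.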

[9] = Half life in the lung of CD1 mouse at 40 mg/kg, po; assay type: ADME, organism-based; set-up: dose 40 mg/kg, route oral; outline: as §1
[10] = Half life in plasma of CD1 mouse at 40 mg/kg, po; assay type: ADME, organism-based; set-up: dose 40 mg/kg, route oral
[11] = AUC (0 to infinity) in lung of CD1 mouse at 40 mg/kg, po; assay type: ADME, organism-based; set-up: time infinity, dose 40 mg/kg, route oral; outline: as §1
[12] = Cmax in plasma of CD1 mouse at 40 mg/kg, po; assay type: ADME, organism-based; set-up: dose 40 mg/kg, route oral; outline: as §1
[13] = AUC (0 to infinity) in plasma of CD1 mouse at 40 mg/kg, po; assay type: ADME, organism-based; set-up: time infinity, dose 40 mg/kg, route oral; outline: as §1
[14] = Ratio of AUC (0 to infinity) in lung of CD1 mouse to AUC (0 to infinity) in plasma of CD1 mouse at 40 mg/kg, po; assay type: ADME, organism-based; set-up: dose 40 mg/kg, route oral; settings: read-out: Ratio AUC

Work on `O=[N+]([O-])c1cn2c(n1)OC[C@@H](OCc1ccc(OCc3ccccc3)cc1)C2` yielded an MIC [1] of 0.025 µM (≈ 0.00953 µg/mL), a remaining at 1 h, 1 µM [2] of 44% and a solubility [3] of 0.76 µg/mL (≈ 1.99 µM). For the same molecule, the remaining at 1 h, 1 µM [4] was 59% and the MIC [5] was 1.3 µM (≈ 0.496 µg/mL).
With `O=[N+]([O-])c1cn2c(n1)OC[C@@H](OCc1ccc(C(F)(F)F)cn1)C2` the MIC [1] was 1.5 µM (≈ 0.516 µg/mL), the solubility [3] was 188 µg/mL (≈ 546 µM) and the MIC [5] was 22 µM (≈ 7.57 µg/mL).
With `O=[N+]([O-])c1cn2c(n1)OC[C@@H](OCc1ccc(C(F)(F)F)nc1)C2` the MIC [1] was 3 µM (≈ 1.03 µg/mL), the solubility [3] was 68 µg/mL (≈ 198 µM) and the MIC [5] was 50 µM (≈ 17.2 µg/mL).
`O=[N+]([O-])c1cn2c(n1)OC[C@@H](OCCCc1ccc(OC(F)(F)F)cc1)C2` gave an MIC [1] of 0.22 µM (≈ 0.0852 µg/mL), a solubility [3] of 11 µg/mL (≈ 28.4 µM) and an MIC [5] of 3.2 µM (≈ 1.24 µg/mL).
For `O=[N+]([O-])c1cn2c(n1)OC[C@@H](OCCCc1ccc(C(F)(F)F)nc1)C2`, the MIC [1] was 0.51 µM (≈ 0.19 µg/mL), the solubility [3] was 168 µg/mL (≈ 451 µM) and the MIC [5] was 12 µM (≈ 4.47 µg/mL).
For `O=[N+]([O-])c1cn2c(n1)OC[C@@H](OCCOc1ccc(OC(F)(F)F)cc1)C2`, the MIC [1] was 0.04 µM (≈ 0.0156 µg/mL), the remaining at 1 h, 1 µM [2] was 66% and the “fold change (FC)” value [6] was 1.3. The solubility [3] was 50 µg/mL (≈ 128 µM), the remaining at 1 h, 1 µM [4] was 85% and the MIC [5] was 5.1 µM (≈ 1.99 µg/mL).
In the case of `O=[N+]([O-])c1cn2c(n1)OC[C@@H](OCCOc1ccc(C(F)(F)F)cn1)C2`, the MIC [1] is reported as 0.38 µM (≈ 0.142 µg/mL), the solubility [3] is reported as 42 µg/mL (≈ 112 µM) and the MIC [5] is reported as 26 µM (≈ 9.73 µg/mL).
Work on `O=[N+]([O-])c1cn2c(n1)OC[C@@H](OCCOc1ccc(C(F)(F)F)nc1)C2` yielded an MIC [1] of 0.79 µM (≈ 0.296 µg/mL), a solubility [3] of 58 µg/mL (≈ 155 µM) and an MIC [5] of 59 µM (≈ 22.1 µg/mL).
With `O=[N+]([O-])c1cn2c(n1)OC[C@@H](OC/C=C/c1ccc(OC(F)(F)F)cc1)C2` the MIC [1] was 0.05 µM (≈ 0.0193 µg/mL), the remaining at 1 h, 1 µM [2] was 71% and the solubility [3] was 1.5 µg/mL (≈ 3.89 µM). It also gave a remaining at 1 h, 1 µM [4] of 99% and an MIC [5] of 4.3 µM (≈ 1.66 µg/mL).
For `O=[N+]([O-])c1cn2c(n1)OC[C@@H](OC/C=C/c1ccc(OCc3ccccc3)cc1)C2`, the MIC [1] was 0.16 µM (≈ 0.0652 µg/mL), the Stability [7] was less than 50% and the solubility [3] was 0.06 µg/mL (≈ 0.147 µM). For the same molecule, the MIC [5] was 1.3 µM (≈ 0.53 µg/mL).
In the case of `O=[N+]([O-])c1cn2c(n1)OC[C@@H](OC/C=C/c1ccc(C(F)(F)F)cn1)C2`, the MIC [1] is reported as 0.043 µM (≈ 0.0159 µg/mL), the solubility [3] is reported as 29 µg/mL (≈ 78.3 µM) and the MIC [5] is reported as 3.8 µM (≈ 1.41 µg/mL).
Work on `O=[N+]([O-])c1cn2c(n1)OC[C@@H](OC/C=C/c1ccc(C(F)(F)F)nc1)C2` yielded an MIC [1] of 0.15 µM (≈ 0.0555 µg/mL), a solubility [3] of 45 µg/mL (≈ 122 µM) and an MIC [5] of 21 µM (≈ 7.78 µg/mL).
`O=[N+]([O-])c1cn2c(n1)OC[C@@H](OCC#Cc1ccc(OC(F)(F)F)cc1)C2` gave an MIC [1] of 0.12 µM (≈ 0.046 µg/mL), a Stability [7] of less than 50% and a solubility [3] of 0.77 µg/mL (≈ 2.01 µM). The MIC [5] was 3.4 µM (≈ 1.3 µg/mL).
For `O=[N+]([O-])c1cn2c(n1)OC[C@@H](OCC#Cc1ccc(OCc3ccccc3)cc1)C2`, the MIC [1] was 0.09 µM (≈ 0.0365 µg/mL), the Stability [7] was less than 50% and the solubility [3] was 0.43 µg/mL (≈ 1.06 µM). The MIC [5] was 3.5 µM (≈ 1.42 µg/mL).
Work on `O=[N+]([O-])c1cn2c(n1)OC[C@@H](OCC#Cc1ccc(C(F)(F)F)cn1)C2` yielded an MIC [1] of 0.12 µM (≈ 0.0442 µg/mL), a solubility [3] of 8.4 µg/mL (≈ 22.8 µM) and an MIC [5] of 3.3 µM (≈ 1.22 µg/mL).
`O=[N+]([O-])c1cn2c(n1)OC[C@@H](OCC#Cc1ccc(C(F)(F)F)nc1)C2` showed an MIC [1] of 0.18 µM (≈ 0.0663 µg/mL), a solubility [3] of 11 µg/mL (≈ 29.9 µM) and an MIC [5] of 8.9 µM (≈ 3.28 µg/mL).
`O=[N+]([O-])c1cn2c(n1)OC[C@@H](OCCCC#Cc1ccc(OC(F)(F)F)cc1)C2` gave a Cmax [8] of 2720 ng/mL, a half-life [9] of 84 min and a half-life [10] of 96 min. For the same molecule, the MIC [1] was 0.05 µM (≈ 0.0206 µg/mL), the AUC(0-inf) [11] was 7570 ng·h/mL and the remaining at 1 h, 1 µM [2] was 24%. For the same molecule, the Cmax [12] was 2540 ng/mL, the Stability [7] was less than 50% and the AUC(0-inf) [13] was 12600 ng·h/mL. The Kp [14] was 0.6, the “fold change (FC)” value [6] was 4.9 and the solubility [3] was 0.09 µg/mL (≈ 0.219 µM). It also gave a remaining at 1 h, 1 µM [4] of 69% and an MIC [5] of 1.9 µM (≈ 0.782 µg/mL).
`O=[N+]([O-])c1cn2c(n1)OC[C@@H](OCCCC#Cc1ccc(C(F)(F)F)cn1)C2` gave an MIC [1] of 0.19 µM (≈ 0.0753 µg/mL), a solubility [3] of 28 µg/mL (≈ 70.6 µM) and an MIC [5] of 3.5 µM (≈ 1.39 µg/mL).
